{"source": "paper PMC4367188", "about": "(ACS Chemical Neuroscience, 2015)", "key": {"[1]": {"biological_target": "Transporter, Serotonin (5-hydroxytryptamine) (SERT) (Homo sapiens, UniProt P31645)", "sequence (P31645 whole entry)": "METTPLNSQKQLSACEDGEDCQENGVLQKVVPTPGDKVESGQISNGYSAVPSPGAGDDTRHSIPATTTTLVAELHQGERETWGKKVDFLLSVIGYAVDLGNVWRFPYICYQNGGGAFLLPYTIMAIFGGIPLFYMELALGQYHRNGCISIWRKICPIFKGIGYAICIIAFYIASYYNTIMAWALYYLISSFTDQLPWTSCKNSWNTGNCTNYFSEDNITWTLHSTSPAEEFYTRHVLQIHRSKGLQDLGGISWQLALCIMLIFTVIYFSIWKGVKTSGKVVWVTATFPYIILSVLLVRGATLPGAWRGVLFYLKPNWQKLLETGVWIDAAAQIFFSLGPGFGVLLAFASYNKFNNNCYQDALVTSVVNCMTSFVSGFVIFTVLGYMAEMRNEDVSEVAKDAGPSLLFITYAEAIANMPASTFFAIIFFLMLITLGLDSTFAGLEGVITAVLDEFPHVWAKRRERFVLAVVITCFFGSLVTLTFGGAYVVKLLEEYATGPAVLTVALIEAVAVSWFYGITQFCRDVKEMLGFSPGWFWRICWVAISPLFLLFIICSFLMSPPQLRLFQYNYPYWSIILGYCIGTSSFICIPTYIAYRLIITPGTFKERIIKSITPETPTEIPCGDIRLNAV", "assay": "Lead Profiling Screen radioligand binding"}, "[2]": {"assay": "brain tissue distribution in Sprague-Dawley rats", "assay_type": "in vivo", "settings": "male, rat, brain/plasma, iv, 1 mg/kg"}, "Bradykinin B2": {"biological_target": "Bradykinin B2 (Homo sapiens, UniProt P30411)", "assay": "Lead Profiling Screen radioligand binding"}, "Histamine, H2": {"biological_target": "Histamine, H2 (Homo sapiens, UniProt P25021)", "assay": "Lead Profiling Screen radioligand binding"}, "SERT": {"biological_target": "SERT (Mus musculus, UniProt Q60857)", "assay": "serotonin uptake in mouse forebrain synaptosomes", "assay_type": "biochemical", "settings": "5 μM ML352", "method_in_brief": "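Crude P2 synaptosomes from forebrains of male C57BL/6J mice (8–10 weeks), taken after decapitation under urethane. Incubated 10 min at 37 °C in Krebs bicarbonate buffer with 100 nM [3H]dopamine or [3H]serotonin ± test compound. Stopped on ice, rapidly filtered, counted by scintillation. Specific uptake defined with cocaine 1 μM (DAT) or citalopram 1 μM (SERT). Protein by BCA; n = 3.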"}, "Muscarinic M2": {"biological_target": "Muscarinic M2 (Homo sapiens, UniProt P08172)", "assay": "Lead Profiling Screen radioligand binding"}, "[3]": {"biological_target": "serotonin transporter (SERT) (Homo sapiens, UniProt P31645)", "sequence (P31645 whole entry)": "as above", "assay": "[3H]5-HT uptake in HEK293 hSERT cells", "assay_type": "cell-based", "settings": "transfected HEK 293 cells"}, "Adenosine A3": {"biological_target": "Adenosine A3 (Homo sapiens, UniProt P0DMS8)", "assay": "Lead Profiling Screen radioligand binding"}, "[4]": {"biological_target": "Transporter, Dopamine (DAT) (Homo sapiens, UniProt Q01959)", "assay": "Lead Profiling Screen radioligand binding"}, "Adrenergic β2": {"biological_target": "Adrenergic β2 (Homo sapiens, UniProt P07550)", "assay": "Lead Profiling Screen radioligand binding"}, "AChE": {"biological_target": "AChE (Mus musculus, UniProt P21836)", "sequence (P21836 32-614)": "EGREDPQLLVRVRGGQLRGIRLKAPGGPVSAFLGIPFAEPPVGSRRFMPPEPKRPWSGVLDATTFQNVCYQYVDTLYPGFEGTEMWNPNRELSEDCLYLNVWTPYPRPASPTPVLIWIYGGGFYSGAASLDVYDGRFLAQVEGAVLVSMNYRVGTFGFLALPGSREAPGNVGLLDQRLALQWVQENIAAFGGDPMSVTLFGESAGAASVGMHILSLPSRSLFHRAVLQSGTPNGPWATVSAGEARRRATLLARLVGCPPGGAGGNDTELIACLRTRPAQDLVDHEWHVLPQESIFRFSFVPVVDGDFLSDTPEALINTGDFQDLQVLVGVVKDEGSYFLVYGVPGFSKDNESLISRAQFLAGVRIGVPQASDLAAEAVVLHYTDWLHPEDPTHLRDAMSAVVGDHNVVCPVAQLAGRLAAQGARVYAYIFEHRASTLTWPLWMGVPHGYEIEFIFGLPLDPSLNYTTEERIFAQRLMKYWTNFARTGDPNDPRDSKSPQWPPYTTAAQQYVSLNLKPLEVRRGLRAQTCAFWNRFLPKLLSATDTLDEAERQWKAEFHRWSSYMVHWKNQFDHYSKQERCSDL", "assay": "AChE activity in mouse forebrain extracts", "assay_type": "biochemical", "settings": "concentrations well above the CHT Ki"}, "P450 2C9": {"biological_target": "P450 2C9 (Homo sapiens, UniProt P11712)", "sequence (P11712 whole entry)": "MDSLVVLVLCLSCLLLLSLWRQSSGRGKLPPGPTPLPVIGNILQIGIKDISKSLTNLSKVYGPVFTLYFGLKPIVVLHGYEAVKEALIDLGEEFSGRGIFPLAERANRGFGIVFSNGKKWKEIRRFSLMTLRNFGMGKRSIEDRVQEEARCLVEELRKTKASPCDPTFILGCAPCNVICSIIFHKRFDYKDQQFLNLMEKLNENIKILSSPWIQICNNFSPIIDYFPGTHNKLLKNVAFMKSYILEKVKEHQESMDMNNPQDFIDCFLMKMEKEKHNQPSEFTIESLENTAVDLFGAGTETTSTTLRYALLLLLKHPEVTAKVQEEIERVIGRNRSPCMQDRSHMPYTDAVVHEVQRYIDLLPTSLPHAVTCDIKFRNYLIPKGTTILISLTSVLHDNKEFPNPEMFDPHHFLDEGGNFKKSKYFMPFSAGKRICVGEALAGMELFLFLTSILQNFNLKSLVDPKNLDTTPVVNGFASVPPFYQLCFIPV"}, "ChAT": {"biological_target": "ChAT (Mus musculus, UniProt Q03059)", "sequence (Q03059 whole entry)": "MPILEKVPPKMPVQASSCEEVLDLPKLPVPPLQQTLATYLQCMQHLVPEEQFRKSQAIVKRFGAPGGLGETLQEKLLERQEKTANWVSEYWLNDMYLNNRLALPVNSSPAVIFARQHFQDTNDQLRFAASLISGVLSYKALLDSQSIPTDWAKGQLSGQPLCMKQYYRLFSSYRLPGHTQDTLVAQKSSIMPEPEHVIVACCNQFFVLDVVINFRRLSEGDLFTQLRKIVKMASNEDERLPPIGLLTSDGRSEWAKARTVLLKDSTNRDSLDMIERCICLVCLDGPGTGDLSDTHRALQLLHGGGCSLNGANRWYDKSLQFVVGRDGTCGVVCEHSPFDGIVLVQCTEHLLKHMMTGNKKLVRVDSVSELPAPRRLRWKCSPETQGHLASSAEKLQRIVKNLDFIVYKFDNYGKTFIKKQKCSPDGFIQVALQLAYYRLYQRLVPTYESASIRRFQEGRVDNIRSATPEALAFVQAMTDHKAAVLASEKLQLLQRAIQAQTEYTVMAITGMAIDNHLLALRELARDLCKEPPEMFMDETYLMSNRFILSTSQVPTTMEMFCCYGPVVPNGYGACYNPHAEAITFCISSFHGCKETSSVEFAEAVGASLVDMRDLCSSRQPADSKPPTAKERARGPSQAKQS", "assay": "ChAT activity in mouse forebrain extracts", "assay_type": "biochemical", "settings": "concentrations well above the CHT Ki"}, "[5]": {"tested_on": "nontransfected HEK 293 cells", "assay": "[3H]choline accumulation in nontransfected HEK 293 cells", "assay_type": "cell-based, human", "settings": "5 μM ML352; data not shown"}, "Potassium Channel [KATP]": {"tested_on": "Potassium Channel [KATP]", "assay": "Lead Profiling Screen radioligand binding", "settings": "10 μM ML352"}, "Rolipram": {"tested_on": "Rolipram", "assay": "Lead Profiling Screen radioligand binding", "settings": "10 μM ML352"}, "Histamine, H3": {"biological_target": "Histamine, H3 (Homo sapiens, UniProt Q9Y5N1)", "assay": "Lead Profiling Screen radioligand binding"}, "Glutamate, Kainate": {"tested_on": "Glutamate, Kainate", "assay": "Lead Profiling Screen radioligand binding", "settings": "10 μM ML352"}, "Bradykinin B1": {"biological_target": "Bradykinin B1 (Homo sapiens, UniProt P46663)", "assay": "Lead Profiling Screen radioligand binding"}, "WT hCHT": {"biological_target": "T1, WT hCHT (Homo sapiens, UniProt Q9GZV3)", "T1 sequence (Q9GZV3 1-580)": "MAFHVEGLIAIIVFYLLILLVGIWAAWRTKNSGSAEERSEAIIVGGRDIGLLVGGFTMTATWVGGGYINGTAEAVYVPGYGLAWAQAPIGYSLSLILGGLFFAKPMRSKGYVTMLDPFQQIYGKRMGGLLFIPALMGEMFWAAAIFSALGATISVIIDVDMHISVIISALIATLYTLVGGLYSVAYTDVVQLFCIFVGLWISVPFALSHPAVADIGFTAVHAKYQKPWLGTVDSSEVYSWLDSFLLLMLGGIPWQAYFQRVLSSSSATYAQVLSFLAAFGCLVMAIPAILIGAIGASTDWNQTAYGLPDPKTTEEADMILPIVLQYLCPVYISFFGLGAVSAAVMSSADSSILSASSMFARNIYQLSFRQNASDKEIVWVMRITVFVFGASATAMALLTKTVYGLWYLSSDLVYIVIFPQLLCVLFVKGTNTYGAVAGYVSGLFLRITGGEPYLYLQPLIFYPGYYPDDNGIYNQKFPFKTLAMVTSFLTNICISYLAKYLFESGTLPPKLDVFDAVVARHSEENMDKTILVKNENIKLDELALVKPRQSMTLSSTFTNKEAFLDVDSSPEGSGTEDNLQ", "assay": "cell-surface biotinylation, CHT surface expression in WT hCHT HEK 293 cells", "assay_type": "cell-based", "settings": "5 μM, 15 min incubation"}, "Neuropeptide Y Y2": {"biological_target": "Neuropeptide Y Y2 (Homo sapiens, UniProt P49146)", "assay": "Lead Profiling Screen radioligand binding"}, "Imidazoline I2, Central": {"tested_on": "Imidazoline I2, Central", "assay": "Lead Profiling Screen radioligand binding", "settings": "10 μM ML352"}, "Interleukin IL-1": {"biological_target": "Interleukin IL-1 (Mus musculus, UniProt P13504)", "assay": "Lead Profiling Screen radioligand binding"}, "[6]": {"biological_target": "Epidermal Growth Factor (EGF) (Homo sapiens, UniProt P00533)", "sequence (P00533 25-1210)": "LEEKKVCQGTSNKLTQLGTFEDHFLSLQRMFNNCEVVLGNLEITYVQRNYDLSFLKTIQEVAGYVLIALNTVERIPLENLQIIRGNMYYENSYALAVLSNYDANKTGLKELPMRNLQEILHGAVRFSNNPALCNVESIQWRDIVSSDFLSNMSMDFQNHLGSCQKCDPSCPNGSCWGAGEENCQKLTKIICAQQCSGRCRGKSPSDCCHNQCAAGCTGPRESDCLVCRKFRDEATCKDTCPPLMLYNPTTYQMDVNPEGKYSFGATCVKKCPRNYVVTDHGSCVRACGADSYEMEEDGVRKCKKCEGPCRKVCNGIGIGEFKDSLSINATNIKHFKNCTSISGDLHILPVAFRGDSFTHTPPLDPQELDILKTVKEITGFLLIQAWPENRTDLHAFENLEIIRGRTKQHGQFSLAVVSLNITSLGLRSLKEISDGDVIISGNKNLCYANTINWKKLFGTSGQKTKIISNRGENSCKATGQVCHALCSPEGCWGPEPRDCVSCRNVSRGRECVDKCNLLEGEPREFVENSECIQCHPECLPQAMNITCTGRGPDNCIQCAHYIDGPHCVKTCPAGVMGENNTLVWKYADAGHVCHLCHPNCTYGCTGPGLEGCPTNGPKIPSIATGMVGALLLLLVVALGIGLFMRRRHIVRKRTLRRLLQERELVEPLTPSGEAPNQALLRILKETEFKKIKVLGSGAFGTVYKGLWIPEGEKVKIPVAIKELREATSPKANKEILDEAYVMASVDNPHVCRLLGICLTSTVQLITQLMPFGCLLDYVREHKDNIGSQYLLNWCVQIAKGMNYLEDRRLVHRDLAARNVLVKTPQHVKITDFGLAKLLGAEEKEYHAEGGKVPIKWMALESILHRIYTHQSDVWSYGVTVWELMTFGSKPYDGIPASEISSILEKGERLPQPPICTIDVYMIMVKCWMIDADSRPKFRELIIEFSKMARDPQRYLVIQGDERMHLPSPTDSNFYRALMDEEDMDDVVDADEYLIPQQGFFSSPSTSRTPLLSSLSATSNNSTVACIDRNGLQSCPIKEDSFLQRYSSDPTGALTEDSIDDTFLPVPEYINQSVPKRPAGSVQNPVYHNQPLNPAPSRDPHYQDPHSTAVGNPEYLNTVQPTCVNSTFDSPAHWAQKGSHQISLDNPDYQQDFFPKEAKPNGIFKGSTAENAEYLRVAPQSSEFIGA", "assay": "Lead Profiling Screen radioligand binding"}, "Sigma σ1": {"biological_target": "Sigma σ1 (Homo sapiens, UniProt Q99720)", "assay": "Lead Profiling Screen radioligand binding"}, "[7]": {"biological_target": "Nicotinic Acetylcholine α1, Bungarotoxin (Homo sapiens, UniProt P02708+P07510+Q07001)", "assay": "Lead Profiling Screen radioligand binding"}, "Adenosine A2A": {"biological_target": "Adenosine A2A (Homo sapiens, UniProt P29274)", "assay": "Lead Profiling Screen radioligand binding"}, "Opiate δ1 (OP1, DOP)": {"biological_target": "Opiate δ1 (OP1, DOP) (Homo sapiens, UniProt P41143)", "assay": "Lead Profiling Screen radioligand binding"}, "P450 2D6": {"biological_target": "P450 2D6 (Homo sapiens, UniProt P10635)", "sequence (P10635 whole entry)": "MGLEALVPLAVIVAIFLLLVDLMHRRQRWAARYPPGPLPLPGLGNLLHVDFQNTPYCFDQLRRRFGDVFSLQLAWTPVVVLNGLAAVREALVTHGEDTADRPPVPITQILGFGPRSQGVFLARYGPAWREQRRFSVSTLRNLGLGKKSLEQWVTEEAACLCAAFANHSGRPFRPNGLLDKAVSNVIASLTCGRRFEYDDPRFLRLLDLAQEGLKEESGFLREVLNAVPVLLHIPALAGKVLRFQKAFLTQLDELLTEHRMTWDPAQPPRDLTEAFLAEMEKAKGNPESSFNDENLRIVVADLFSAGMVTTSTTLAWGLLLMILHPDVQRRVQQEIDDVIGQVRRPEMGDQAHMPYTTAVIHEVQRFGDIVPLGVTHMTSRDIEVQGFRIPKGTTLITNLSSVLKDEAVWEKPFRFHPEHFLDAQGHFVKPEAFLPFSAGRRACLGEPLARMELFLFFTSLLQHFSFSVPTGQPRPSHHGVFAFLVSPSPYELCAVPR", "assay": "cytochrome P450 inhibition"}, "P450 1A2": {"biological_target": "P450 1A2 (Homo sapiens, UniProt P05177)", "assay": "cytochrome P450 inhibition", "assay_type": "in vitro ADME"}, "PBS solubility": {"assay": "PBS solubility", "assay_type": "physicochemical", "settings": "aqueous buffer"}, "[8]": {"biological_target": "Leukotriene, Cysteinyl CysLT1 (Homo sapiens, UniProt Q9Y271)", "sequence (Q9Y271 whole entry)": "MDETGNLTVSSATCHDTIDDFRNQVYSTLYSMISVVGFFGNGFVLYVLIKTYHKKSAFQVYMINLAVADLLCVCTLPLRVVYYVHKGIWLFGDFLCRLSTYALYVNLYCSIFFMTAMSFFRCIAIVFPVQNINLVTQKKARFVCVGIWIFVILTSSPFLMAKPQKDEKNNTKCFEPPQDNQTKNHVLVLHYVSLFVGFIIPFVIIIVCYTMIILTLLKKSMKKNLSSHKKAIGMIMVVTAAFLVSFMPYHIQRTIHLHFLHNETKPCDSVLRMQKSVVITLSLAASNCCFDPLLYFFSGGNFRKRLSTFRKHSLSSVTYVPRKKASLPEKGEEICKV", "assay": "Lead Profiling Screen radioligand binding"}, "CHT": {"biological_target": "CHT (Mus musculus, UniProt Q8BGY9)", "assay": "choline uptake in mouse forebrain synaptosomes", "assay_type": "biochemical", "settings": "ML352 at 300 nM in saturation choline transport assays"}, "Dopamine D42": {"biological_target": "Dopamine D42 (Homo sapiens, UniProt P21917, DEL265-296)", "assay": "Lead Profiling Screen radioligand binding"}}, "note": "“Also recorded” adds a separate entry of the source.", "data": [{"smiles": "COc1ccc(C(=O)NCc2cc(C(C)C)no2)cc1OC1CCN(C)CC1", "note": "[ML352, N-((3-isopropylisoxazol-5-yl)methyl)-4-methoxy-3-((1-methylpiperidin-4-yl)oxy)benzamide]", "values": [{"measurement": "inhibition at 10 µM", "setting": "[1]", "value": 2, "unit": "%"}, {"measurement": "Kp at […]", "setting": "[2]", "value": 0.2}, {"measurement": "inhibition at 10 µM", "setting": "Bradykinin B2", "value": -3, "unit": "%"}, {"measurement": "inhibition at 10 µM", "setting": "Histamine, H2", "value": 20, "unit": "%"}, {"measurement": "inhibition of SERT", "setting": "SERT", "value": "fails to inhibit"}, {"measurement": "inhibition at 10 µM", "setting": "Muscarinic M2", "value": 12, "unit": "%"}, {"measurement": "inhibitory activity at SERT", "setting": "[3]", "value": "lack of inhibitory activity"}, {"measurement": "inhibition at 10 µM", "setting": "Adenosine A3", "value": 4, "unit": "%"}, {"measurement": "inhibition at 10 µM", "setting": "[4]", "value": 4, "unit": "%"}, {"measurement": "inhibition at 10 µM", "setting": "Adrenergic β2", "value": 43, "unit": "%"}, {"measurement": "inhibition of AChE", "setting": "AChE", "value": "no ability; also recorded: lacks activity; also recorded: no inhibition"}, {"measurement": "IC50", "setting": "P450 2C9", "value": "> 30", "unit": "µM"}, {"measurement": "inhibition of ChAT activity", "setting": "ChAT", "value": "no ability; also recorded: lacks activity; also recorded: no inhibition"}, {"measurement": "effect on [3H]choline accumulation in nontransfected HEK 293 cells", "setting": "[5]", "value": "< 20", "unit": "%"}, {"measurement": "% inhibition", "setting": "Potassium Channel [KATP]", "value": 4, "unit": "%"}, {"measurement": "% inhibition", "setting": "Rolipram", "value": 1, "unit": "%"}, {"measurement": "inhibition at 10 µM", "setting": "Histamine, H3", "value": 7, "unit": "%"}, {"measurement": "% inhibition", "setting": "Glutamate, Kainate", "value": "–2%"}, {"measurement": "inhibition at 10 µM", "setting": "Bradykinin B1", "value": 6, "unit": "%"}, {"measurement": "increase in steady-state hCHT surface expression", "setting": "WT hCHT", "value": "43.4 ± 4.7 % of control"}, {"measurement": "inhibition at 10 µM", "setting": "Neuropeptide Y Y2", "value": 7, "unit": "%"}, {"measurement": "% inhibition", "setting": "Imidazoline I2, Central", "value": 16, "unit": "%"}, {"measurement": "inhibition at 10 µM", "setting": "Interleukin IL-1", "value": -2, "unit": "%"}, {"measurement": "inhibition at 10 µM", "setting": "[6]", "value": 5, "unit": "%"}, {"measurement": "inhibition at 10 µM", "setting": "Sigma σ1", "value": -1, "unit": "%"}, {"measurement": "inhibition at 10 µM", "setting": "[7]", "value": 7, "unit": "%"}, {"measurement": "inhibition at 10 µM", "setting": "Adenosine A2A", "value": 0, "unit": "%"}, {"measurement": "inhibition at 10 µM", "setting": "Opiate δ1 (OP1, DOP)", "value": -2, "unit": "%"}, {"measurement": "IC50", "setting": "P450 2D6", "value": "> 30", "unit": "µM"}, {"measurement": "IC50", "setting": "P450 1A2", "value": "> 30", "unit": "µM"}, {"measurement": "solubility", "setting": "PBS solubility", "value": "98.2 ± 1.1", "unit": "µM"}, {"measurement": "inhibition at 10 µM", "setting": "[8]", "value": -3, "unit": "%"}, {"measurement": "mode of choline uptake inhibition", "setting": "CHT", "value": "noncompetitively inhibits"}, {"measurement": "inhibition at 10 µM", "setting": "Dopamine D42", "value": -3, "unit": "%"}]}]}
